# Screening data: PubChem, several laboratories
# In the library only some 2.6% were active in any assay of this set; here they are far more common.
# SENP8 block-1 – SENP8 (human) protease inhibition; Q96LD8; recombinant SENP8, Nedd8 substrate fluorescence; inhibition, % at 20 µM; 0.64% of 360,000 active; in the data active means inhibition mostly above about 40%, no sharp cut-off; inactive means mostly below about 27%
# Target sequence (Q96LD8 whole entry, looked up): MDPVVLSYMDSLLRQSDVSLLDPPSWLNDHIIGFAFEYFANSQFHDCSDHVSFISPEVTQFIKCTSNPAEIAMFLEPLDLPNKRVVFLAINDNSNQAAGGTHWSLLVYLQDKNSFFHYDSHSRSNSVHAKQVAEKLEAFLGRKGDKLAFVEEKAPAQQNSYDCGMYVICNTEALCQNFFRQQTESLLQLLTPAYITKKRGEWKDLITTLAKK
# SENP7 inh – blocks the human protease SENP7 | AID 434973 | recombinant SENP7, Z-RLRGG-aminoluciferin luminescence, 40 min | inhibition, % at 5 µM | Q9BQF6 | 1.5% of 330,000 active;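 active means inhibition above about 50% at the single test dose, limit read from the data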;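 further: plate controls were DMSO with enzyme for no effect and no enzyme buffer wells for full effect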
# Target sequence (Q9BQF6 706-1050 limits assumed): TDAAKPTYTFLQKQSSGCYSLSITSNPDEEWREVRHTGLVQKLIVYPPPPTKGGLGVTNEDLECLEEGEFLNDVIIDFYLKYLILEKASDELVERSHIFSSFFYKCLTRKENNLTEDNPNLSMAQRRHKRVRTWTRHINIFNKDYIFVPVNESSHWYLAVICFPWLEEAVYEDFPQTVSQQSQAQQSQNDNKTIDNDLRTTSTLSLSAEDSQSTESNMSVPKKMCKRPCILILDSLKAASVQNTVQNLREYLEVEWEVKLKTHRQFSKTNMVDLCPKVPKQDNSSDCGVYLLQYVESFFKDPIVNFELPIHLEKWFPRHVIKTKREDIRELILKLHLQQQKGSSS
# SENP8 block-2 – inhibitors of human SENP8 protease; Q96LD8; purified SENP8, Z-RLRGG-aminoluciferin cleavage, luminescence; inhibition, % at 10 µM; 1.2% of 330,000 active; AID 2540; in the data active means inhibition above about 50%
# SENP1 inh – blocks the human SENP1 SUMO protease catalytic domain | Q9P0U3 | 0.21% of 360,000 active | inhibition, % at 10 µM | AID 624204 | recombinant SENP1 catalytic domain, CyPet-SUMO1-YPet FRET cleavage;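 active means inhibition at least 30% at 10 µM, raw YFP signal under a set limit, fluorescence ratio 0.5 to 1.5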;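 further: 0% = enzyme with DMSO and 100% = no enzyme wells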
#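 Material – human SENP1 catalytic domain · Input – SENP1 enzyme, 20 pM final · Compound dosing – single concentration of 10 µM compound, 0.5% DMSO final · Timing – enzyme reaction for 50 min at room temperature, dark · Measured by – FRET fluorescence in CFP and YFP emission channels · Control set – no-enzyme wells low, DMSO-plus-enzyme wells high control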
# Platelet DG rel – platelet dense granule release activity; human platelet-rich plasma, SFLLRN dense granule ATP release, luminescence; inhibition, %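 (compounds screened at 7.5 µM in platelet-rich plasma)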; 0.22% of 300,000 active; AID 1663;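 active means mean replicate score, as percent of positive control, at or above 50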
# SENP6 block – SENP6 protease inhibition; Recombinant SENP6 catalytic domain, aminoluciferin luminescence; inhibition, % at 10 µM; 1.8% of 330,000 active; AID 2599;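 active means inhibition above about 50% at the single tested dose, limit read from the data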;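 further: plate controls were DMSO wells with enzyme for no effect and DMSO wells lacking enzyme for full effect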
# SENP8 confirm – human SENP8 inhibition, confirmed. 40% of 6,200 active. inhibition, % at 12.5 µM. Recombinant SENP8, Z-RLRGG-aminoluciferin luminescence, 60 min. shares compounds with SENP7 inh;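 active means mean inhibition across replicates above about 50%, limit read from the data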
# SENP6 confirm – human SENP6 inhibition, confirmed. shares compounds with SENP7 inh. recombinant SENP6, Z-RLRGG-aminoluciferin luminescence. inhibition, % at 12.5 µM. 58% of 6,200 active. AID 488915
# SENP7 conf – human SENP7 inhibition, confirmed. shares compounds with SENP7 inh. recombinant SENP7, Z-RLRGG-aminoluciferin luminescence, 40 min. inhibition, % at 12.5 µM. 69% of 6,200 active
# Casp3 SENP sel – caspase-3 inhibition (SENP selectivity assay); shares compounds with SENP7 inh; purified caspase-3, Z-DEVD-aminoluciferin luminescence, 60 min; inhibition, % at 12.5 µM; 60% of 6,200 active; AID 488918;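 active means mean inhibition above about 50%, limit read from the data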;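 further: plate controls were enzyme with DMSO for no effect and wells without caspase-3 for full effect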
# SENP luc ctr – counter-screen for SENP inhibitors: luminescence interference; shares compounds with SENP7 inh; Pre-incubated SENP8/Z-RLRGG-aminoluciferin, luciferase luminescence interference; inhibition, % at 12.5 µM; 39% of 6,200 active; AID 488919;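 active means mean inhibition above about 50% when retested at one dose, limit read from the data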;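 further: plate controls were DMSO wells with completed reaction for no effect and substrate without enzyme for full effect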
# * marks the source's active call; other numbers are inactive results; i = inactive; . = not tested or not shown.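 How the source made its calls, unless noted: active means mean inhibition above about 50% in the one-dose retest (limit read from the data); inactive means the rest.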
SMILES,SENP8 block-1,SENP7 inh,SENP8 block-2,SENP1 inh,Platelet DG rel,SENP6 block,SENP8 confirm,SENP6 confirm,SENP7 conf,Casp3 SENP sel,SENP luc ctr
CSc1cccc(NC(=O)c2cnn3ccccc23)c1,-18,71*,49,2,12,76*,72*,70*,91*,65*,72*
CC1CCc2nc(NC(=O)c3ccco3)sc2C1 (centres undefined),2,80*,79*,-2,11,87*,88*,88*,98*,89*,46
COc1ccc(S(=O)(=O)N2CCOCC2)cc1NC(=O)c1ccncc1,7,-7,-12,-1,.,-15,.,.,.,.,.
COc1ccc(NC(=O)c2ccccn2)cc1,0,91*,81*,-1,58*,94*,85*,86*,98*,95*,85*
c1ccc(-c2nc3ccccc3[nH]2)nc1,-29,75*,48,0,14,69*,61*,60*,88*,90*,70*
O=C(c1cc([N+](=O)[O-])ccc1N1CCCCC1)N1CCCCC1,14,5,9,-2,8,-2,.,.,.,.,.
COc1cccc(C(=O)Nc2nc(-c3ccncc3)cs2)c1,-15,7,-4,0,2,1,.,.,.,.,.
O=C(N/N=C/c1ccc(O)cc1)c1cccc(N/N=C/c2ccc(O)cc2)c1,-32,22,15,-2,5,52*,6,-11,25,25,32
Cn1cccc1C(=O)NCCc1ccc(Cl)cc1,-2,55*,44,0,2,62*,50,46,82*,72*,58*
Cn1c(=O)c2c(O)c(Cc3ccccc3)c(=O)[nH]c2n(C)c1=O,7,29,4,-3,-24,61*,42,39,66*,64*,8
CCOC(=O)[C@]12CCCC=C1N(CCC1=CCCCC1)C(=O)[C@H](CC(=O)NCc1ccccc1)C2,5,.,.,-2,.,.,.,.,.,.,.
O=C1C(Nc2ccccc2)=C(N2CCCCC2)C(=O)c2ccccc21,83*,61*,59*,-96,3,86*,63*,79*,58*,95*,6
CCC[C@H]1CN(c2ccccc2)C(=O)[C@@H]1CC(=O)Nc1ccc(Br)cc1,16,.,.,3,.,.,.,.,.,.,.
N#CC1C(=N)Cc2ccccc2-c2ccccc21 (centres undefined),12,.,.,1,.,.,.,.,.,.,.
COc1cc(C(C)=O)ccc1OCC(=O)Nc1ccc2nc(C)sc2c1,0,4,0,3,.,-4,.,.,.,.,.
CC(=O)Nc1ccc2nsnc2c1,-315,-2,3,0,20,-9,.,.,.,.,.
Cc1cc[n+](-c2[nH]c(=O)sc2/C=N/NC([S-])=Nc2ccccc2)cc1,33,1,-5,25,5,-4,.,.,.,.,.
COc1cccc(NC(=O)Nc2ccccc2Br)c1,4,82*,66*,2,4,90*,77*,78*,94*,70*,36
CC(=O)Oc1ccc2c(=O)c(-c3nc4ccccc4s3)coc2c1,-112,99*,94*,-83,61*,98*,45,39,30,72*,51*
Cc1cc(N)n(-c2nc3ccccc3s2)n1,9,93*,86*,-1,21,87*,92*,93*,100*,93*,40
O=C(c1ccccc1)n1c(=S)nc2ccccn21,2,90*,70*,1,36,78*,2,74*,93*,57*,15
Cc1ccc(/C=N/Nc2cccc(C(=O)O)c2)s1,-39,97*,96*,-35,-6,95*,99*,100*,103*,92*,98*
Cc1ccc(C)c(C(=O)COC(=O)c2ccc(C)c(S(=O)(=O)N3CCOCC3)c2)c1,4,-5,-8,0,.,-2,.,.,.,.,.
Cc1csc(NC(=O)c2ccc(Br)s2)n1,-19,26,30,-2,-6,55*,46,43,77*,48,26
Oc1ccccc1C=NCCN1CCN(CCN=Cc2ccccc2O)C1c1ccccc1O (centres undefined),11,.,.,-11,.,.,.,.,.,.,.
SMILES,SENP8 block-1,SENP7 inh,SENP8 block-2,SENP1 inh,Platelet DG rel,SENP6 block,SENP8 confirm,SENP6 confirm,SENP7 conf,Casp3 SENP sel,SENP luc ctr
O=C(Nc1ccc(S(=O)(=O)Nc2nccs2)cc1)c1cnc(Cl)c(Cl)c1,3,-5,-6,-11,7,7,.,.,.,.,.
Cc1ccc(/C(N)=N/OC(=O)c2ccc3c(c2)OCO3)cc1,2,42,60*,2,0,71*,24,43,87*,81*,20
CCN(CC)c1ccc(NC(=O)CCN2C(=O)c3ccccc3S2(=O)=O)c(C)c1,16,-4,-8,1,11,-5,.,.,.,.,.
O=C(Nc1cccc(Br)c1)c1cc2ccccc2o1,7,-11,89*,1,6,94*,94*,94*,101*,82*,88*
Cc1ccc(CN2CC(C(=O)Nc3cc(C)ccn3)CC2=O)cc1 (centres undefined),6,-6,-19,3,-2,-16,.,.,.,.,.
O=C(Nc1scc(-c2ccccc2)c1C(=O)O)c1ccco1,-94,44,47,0,0,71*,62*,60*,87*,83*,76*
Cc1ccn2cc(-c3ccc(Br)cc3)nc2c1,-424,97*,94*,1,32,92*,56*,94*,96*,94*,39
O=C(Nc1ccc(C(=O)Oc2ccccc2)c(O)c1)c1ccco1,-24,82*,73*,1,8,91*,80*,81*,96*,66*,32
COC(=O)c1c(NC(=O)c2ccco2)sc2c1CCC2,-401,2,-4,-2,-4,-6,.,.,.,.,.
COc1cccc(C(=O)Nc2nnc(SCC(=O)Nc3ccc(NC(C)=O)cc3)s2)c1,-30,49,55*,1,4,70*,32,61*,86*,67*,12
CCOC(=O)c1ccc(-n2c(CN3CCOCC3)nc3ccc([N+](=O)[O-])cc3c2=O)cc1,35,5,10,0,-5,-8,.,.,.,.,.
O=C(CN1C(=O)CCSc2ccc(S(=O)(=O)N3CCOCC3)cc21)Nc1cccc(F)c1,16,-1,2,-3,4,-7,.,.,.,.,.
